An excerpt weighted towards active compounds, which were near 1.7% of everything screened.
IDE cell inh: inhibitors of human insulin-degrading enzyme in cells; inhibition, % at 5.59 µM; HEK cells, FAbetaB cleavage, fluorescence polarization; 0.41% of 320,000 active; AID 434962;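 active = percent inhibition above the average of all tested compounds plus 3 SD, set per screening campaign, cut at about 16% in these data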;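 note: IDE supplied by intact live HEK cells; FP after avidin binding of uncleaved biotin substrate so inhibition keeps polarization high; 0% = DMSO wells and 100% = 60 µM reference IDE inhibitor Ii1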
CSN inh: inhibitors of human CSN-mediated cullin deneddylation; Purified CSN, SCF-Nedd8-OG deneddylation, fluorescence polarization; inhibition, % at 12.5 µM; 0.38% of 360,000 active;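 active = pattern-corrected inhibition above about 35%, with an unprinted fluorescence ratio check between 0.5 and 1.5, limit read from the data, passing the limit was not always enough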;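 note: 0% = enzyme with substrate and 100% = substrate without enzyme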
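Assay system: purified human Csn5 enzyme expressed in HEK293T cells; Input: 0.24 nM Csn5 enzyme, final concentration; Reagent: 10 nM SCFSkp2-Nedd8OG; Compound dosing: 12.5 µM single point; Times: reaction 90 min, room temperature; Technique: fluorescence polarization readout.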
Rpn11 block: blocks the human proteasome subunit Rpn11 | O00487 | human 26S proteasome, Ub4-pepOG fluorescence polarization; 20S core pre-blocked with epoxomicin | inhibition, % at 20 µM | 0.59% of 360,000 active;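 active = inhibition at 20 µM, scaled to each plate's controls, above about 33%, limit read from the data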
HNF4A DNA FP: change in binding of human HNF4 alpha to DNA; P41235; HNF4a-FITC DNA binding, fluorescence polarization, 1 h; activity change, % at 10 µM; 0.3% of 360,000 active; in the data active = activity change above about 30%, passing the limit was not always enough
TPT1 inhibitor: blocks Candida albicans tRNA 2'-phosphotransferase; recombinant caTPT1, FP RNA substrate dephosphorylation; inhibition, % at 5 µM; 0.81% of 300,000 active;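 active = inhibition above the mean of all tested compounds plus 3 SD, set per screening campaign, cut at about 24% in these data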;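 note: plate controls were DMSO alone for no effect and ferristatin control at 100 nM for full effect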
IDE cell activ: activators of human insulin-degrading enzyme in cells; P14735; HEK cells, FAbeta-B cleavage, fluorescence polarization; 0% vehicle, 100% cell-free pure enzyme wells; activation, % at 5.96 µM; 0.073% of 340,000 active; AID 493087;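 active = activation above the mean of all tested compounds plus 3 SD, set per screening campaign, cut at about 17% in these data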
TPT1 inh confirm: TPT1 (C. albicans) inhibition, confirmation; shares compounds with TPT1 inhibitor; recombinant caTPT1, fluorescence polarization, RNase T1 coupled; inhibition, % at 5 µM; 74% of 2,400 active; AID 2149;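 active = inhibition above the primary screen limit, the mean inhibition of all tested compounds plus 3 SD, cut at about 25% in these data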
RNase T1 counter: counter-screen for TPT1 inhibitors: inhibitors of Aspergillus oryzae RNase T1. inhibition, % at 5 µM. RNase T1 cleavage, fluorescence polarization, 1536-well. shares compounds with TPT1 inhibitor. 83% of 2,400 active;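 active = inhibition above the solvent-only control well mean plus 3 SD, limit set per screening run, cut at about 23% in these data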;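 note: plate controls were DMSO wells with enzyme for no effect and wells without RNase T1 for full effect; inhibitors block cleavage so intact labeled substrate keeps polarization high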
IDE cell inh cf: confirmation of human insulin-degrading enzyme inhibitors in cells | shares compounds with IDE cell inh | HEK cells, FAbetaB cleavage, fluorescence polarization | inhibition, % at 5.59 µM | 51% of 1,200 active;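 active = mean inhibition across triplicate wells above the cutoff set by the earlier primary insulin-degrading enzyme screen, cut at about 16% in these data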;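 note: 0% = DMSO wells and 100% = 60 µM reference IDE inhibitor Ii1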
HEK293 tox: kills HEK cells in IDE inhibitor counter-screen; shares compounds with IDE cell inh; HEK293 cytotoxicity, ATP luminescence; inhibition, % at 5.59 µM; 28% of 1,200 active; in the data active = inhibition above about 22%;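 note: 0% = vehicle wells and 100% = reference cytotoxic drug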
Rpn11 inh conf: confirmation of human proteasome Rpn11 inhibitors | shares compounds with Rpn11 block | purified human 26S proteasome, Ub4-pepOG fluorescence polarization; proteasome pretreated with epoxomicin | inhibition, % at 20 µM | 29% of 1,900 active
MMP-2 counter-1: MMP-2 (human) inhibition counter-screen; AID 602330; inhibition, % at 20 µM; recombinant MMP-2, FRET peptide cleavage fluorescence; shares compounds with Rpn11 block; 4% of 1,900 active;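 note: human MMP-2 activated beforehand with APMA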
Target sequence (P08253 whole entry, looked up): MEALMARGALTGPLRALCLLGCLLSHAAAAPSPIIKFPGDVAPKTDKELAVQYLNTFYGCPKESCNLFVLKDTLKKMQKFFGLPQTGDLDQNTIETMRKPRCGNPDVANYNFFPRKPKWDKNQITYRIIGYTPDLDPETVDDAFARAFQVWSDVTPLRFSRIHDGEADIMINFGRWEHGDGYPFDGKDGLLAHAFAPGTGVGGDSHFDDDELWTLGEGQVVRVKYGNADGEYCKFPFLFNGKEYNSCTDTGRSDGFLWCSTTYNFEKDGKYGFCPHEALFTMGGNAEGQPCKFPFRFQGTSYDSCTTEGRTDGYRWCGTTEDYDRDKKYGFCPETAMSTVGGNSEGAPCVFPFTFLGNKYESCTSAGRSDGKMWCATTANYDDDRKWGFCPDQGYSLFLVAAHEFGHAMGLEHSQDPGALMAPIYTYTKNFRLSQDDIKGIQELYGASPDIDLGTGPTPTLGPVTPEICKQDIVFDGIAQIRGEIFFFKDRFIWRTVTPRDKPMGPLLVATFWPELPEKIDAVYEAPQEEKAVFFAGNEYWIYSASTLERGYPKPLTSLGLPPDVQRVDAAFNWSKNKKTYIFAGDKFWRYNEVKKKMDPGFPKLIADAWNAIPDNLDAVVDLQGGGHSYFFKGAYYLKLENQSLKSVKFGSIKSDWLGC
Thrombin inh: thrombin (bovine) inhibition counter-screen; bovine thrombin cleavage of Ub4-pepOG, fluorescence polarization; shares compounds with Rpn11 block; inhibition, % at 20 µM; 13% of 1,900 active;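 active = mean inhibition at least 40% at 20 µM, or signal 3 deviations below plate average, so some actives read negative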;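 note: plate controls were thrombin with DMSO for no effect and buffer wells lacking thrombin for full effect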
CSN deneddyl val: Csn5 (human) deneddylation inhibition, single-concentration validation | shares compounds with CSN inh | Csn5 deneddylation of SCF-Nedd8OG, fluorescence polarization, 90 min | inhibition, % at 16.6 µM | 62% of 540 active; in the data active = inhibition above about 50%;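 note: 0% = DMSO with enzyme and 100% = no enzyme wells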
MMP-2 counter-2: counter-screen for CSN deneddylation inhibitors: human MMP-2 inhibition | AID 720655 | shares compounds with CSN inh | recombinant MMP-2, FRET substrate fluorescence, 60 min | 33% of 540 active | inhibition, % at 16.6 µM;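 active = corrected plate-normalized z-score of 5 or more, or -5 or less, or inhibition of 15% or more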;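 note: plate controls were DMSO wells with enzyme for no effect and buffer wells lacking MMP-2 for full effect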
Thrombin cntr: counter-screen for CSN deneddylation inhibitors: bovine thrombin inhibition; bovine thrombin cleavage of Ub4-pepOG, fluorescence polarization; AID 720656; inhibition, % at 16.6 µM; shares compounds with CSN inh; 49% of 540 active;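 active = inhibition at or above a set limit, with a fluorescence interference ratio between 0.5 and a set maximum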
HNF4A confirm: change in binding of human HNF4 alpha to DNA, retest. shares compounds with HNF4A DNA FP. 99% of 210 active. activity change, % at 12.5 µM. AID 1224897. HNF4A-FITC DNA binding, fluorescence polarization, 1 h; call rule not given here
Active calls of the source: *; . = not tested or not shown. Cut-off read from the data, not from the text of the source, unless noted: active = inhibition above about 40%; inactive = the rest.

SMILES	IDE cell inh	CSN inh	Rpn11 block	HNF4A DNA FP	TPT1 inhibitor	IDE cell activ	TPT1 inh confirm	RNase T1 counter	HNF4A confirm	others
Cc1cc(=O)[nH]c(N/N=C/c2c(C)nn(-c3ccccc3)c2Cl)n1	2	3	-2	-2	0	-12	.	.	.
CNC(=O)/C(C#N)=C/c1cn(CC(=O)OC)c2ccccc12	6	1	-2	-2	-3	3	.	.	.
COc1ccc(-c2oc3c(c2C#CC2(O)CCCCC2)C(OC)CCC3)cc1 (stereo not given)	.	-5	.	0	.	.	.	.	.
CCOc1cc(/C=C2\SC(=S)N(Nc3ccccc3)C2=O)ccc1O	53*	37*	82*	32	34*	-78	37*	50*	.	IDE cell inh cf=128*;HEK293 tox=7;Rpn11 inh conf=72*;MMP-2 counter-1=24;Thrombin inh=79*;CSN deneddyl val=75*;MMP-2 counter-2=9;Thrombin cntr=61*
CCOC(=O)/C(C#N)=C/C=C1\C=Cc2ccccc2N1CC	12	44*	.	94*	79*	-33	83*	93*	101*	CSN deneddyl val=99*;MMP-2 counter-2=-1;Thrombin cntr=55*
C=CCSc1nnc(C)c(/C=C/Nc2ccc(Cl)cc2)n1	3	-1	.	51*	155*	.	133*	129*	38*
CN(C)c1ccc(/C=C2\CCC/C(=C\c3ccccc3)C2=O)cc1	7	73*	.	106	104*	-6	111*	109*	.	CSN deneddyl val=91*;MMP-2 counter-2=-9;Thrombin cntr=36*
COCCN=c1scc(-c2cc(OC)c(OC)c(OC)c2)n1/N=C/c1c(C)[nH]c2ccccc12	-1	12	112*	31	44*	6	60*	71*	.	Rpn11 inh conf=56*;MMP-2 counter-1=23;Thrombin inh=27
COc1cc(NC(=O)C2(C)CCCN2C)cc(OC)c1OC (stereo not given)	.	0	1	-2	.	.	.	.	.
COc1cccc(C(NC(C)=O)c2nc(-c3ccc(F)cc3OC)cs2)c1 (stereo not given)	.	0	4	-2	.	.	.	.	.
COc1ccccc1Cc1c(-c2ccccc2)nc2ccc(Br)cn12	.	4	.	17	.	.	.	.	.
Cc1ccsc1CN(C)C(=O)C(NC(=O)c1cccc(S(=O)(=O)N2CCOCC2)c1)C(C)C (stereo not given)	-5	-6	-5	20	.	2	.	.	.
Cn1cccc1/C=C1\SC(=S)N(CC(=O)O)C1=O	-5	49*	.	80*	108*	-1	115*	129*	117*
Oc1ccc(/C=C/c2ccc3cccc(O)c3n2)cc1Br	6	33	.	44*	48*	-12	63*	70*	76*
COc1ccc(-n2cc(-c3ccc(Cl)cc3)[nH]c2=S)cc1	5	-6	-11	-3	2	2	.	.	.
Cc1onc(-c2ccccc2)c1C(=O)Nc1sccc1C#N	-3	12	.	44*	83*	-3	91*	99*	65*
CN(C)CCCN1C(=O)c2cccc3c(Br)ccc(c23)C1=O	-2	5	-31	-32	-7	-5	.	.	.
CC12CCC3c4cc(CN5CCOCC5)c(O)cc4CCC3C1CCC2=O (stereo not given)	.	1	1	0	.	3	.	.	.
CC1C(c2ccccc2)OCCN1C(=S)NC(=O)c1ccccc1 (stereo not given)	.	2	-2	-1	.	.	.	.	.
Cc1cccc(-c2noc(CNC(=O)c3ccoc3C)n2)c1	-2	20	.	50*	34*	-1	65*	74*	32*
COc1ccc(-c2nc3ccccc3n(CC(C)C)c2=O)cc1	.	0	.	2	.	.	.	.	.
Cc1ccc(/C=C/c2ccc(N(C)C)cc2)[n+](C)c1	18*	47*	.	89*	36*	-10	46*	56*	.	IDE cell inh cf=25*;HEK293 tox=91*;CSN deneddyl val=40*;MMP-2 counter-2=-92*;Thrombin cntr=68*
O=C(NN1CCCCC1)NN1CCCCC1	.	-2	12	1	.	.	.	.	.
CC1=NN(c2ccccc2)C(=O)/C1=C\C=C1/N(C)c2ccccc2C1(C)C	4	80*	.	109*	74*	-8	74*	84*	.	CSN deneddyl val=65*;MMP-2 counter-2=1;Thrombin cntr=71*
O=C(Nc1ccc(S(=O)(=O)Nc2nccs2)cc1)c1ccc(N2C(=O)c3ccccc3C2=O)cc1	1	67*	68*	53*	41*	2	65*	77*	66*	Rpn11 inh conf=91*;MMP-2 counter-1=-29;Thrombin inh=46*
Cc1ccc(S(=O)(=O)N2[C@@H](CO)CO[C@H]2CC(=O)c2ccccc2)cc1	.	0	.	3	.	.	.	.	.
